Key:
SF-268 = assay: Anticancer activity against human SF268 cells assessed as cell growth at 100 uM after 48 hrs by SRB assay; assay type: functional; settings: SF-268, 48 h, read-out: Activity
Method in brief: (§1)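 NCI one-dose primary screen on a three-line panel (breast MCF7, lung NCI-H460, CNS SF-268). Cells were inoculated and preincubated 24–48 h, then exposed to a single concentration of 10−4 M for 48 h. The endpoint was sulforhodamine B protein staining, and results are expressed as percent growth relative to untreated control cells. Negative values denote cytotoxicity.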

MCF7 = assay: Anticancer activity against human MCF7 cells assessed as cell growth at 100 uM after 48 hrs by SRB assay; assay type: functional; settings: MCF7, 48 h, read-out: Activity; method in brief: as §1
NCI-H460 [1] = assay: Anticancer activity against human NCI-H460 cells assessed as cell growth at 100 uM after 48 hrs by SRB assay; assay type: functional; settings: NCI-H460, 48 h, read-out: Activity; method in brief: as §1
[2] = Acute toxicity in ip dosed white mouse; assay type: organism-based; settings: in vivo
Method in brief: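 White male mice, 23-25 g, dosed intraperitoneally with compound dissolved in 0.9% NaCl saline plus 1-2 drops Polysorbate 80 (Tween-80). Solutions prepared immediately before use. Doses ranged 100-1000 mg/kg, testing 4 or 5 doses with 6 animals per dose. LD50 derived by the Litchfield-Wilcoxon method.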

[3] = test system: Trypanosoma brucei brucei; assay: Antitrypanosomal activity against bloodstream form of Trypanosoma brucei brucei strain 90-13 assessed as inhibition of parasite growth at 10 ug/ml after 72 hrs by resazurin reduction test; assay type: functional; settings: strain 90-13, 72 h
Method in brief: (§2)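 Trypanosoma brucei brucei 90-13 bloodstream forms, grown in HMI9 with 10% FCS at 37 °C under 5% CO2. Log-phase parasites were seeded at 10^5 cells/mL with or without inhibitor, with stocks prepared in DMSO. After 72 h, resazurin was added and fluorescence was read at 530/590 nm after a further 4 h. Percent growth inhibition was calculated versus drug-free parasites, with DMSO as control.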

MDA-MB-231 = assay: Growth inhibition of human MDA-MB-231/ATCC cells after 48 hrs by SRB assay; assay type: functional; settings: MDA-MB-231, 48 h
Method in brief: (§3)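 NCI five-dose assay against the ~60-cell-line panel (nine cancer types). Tenfold dilutions from 10−4 to 10−8 M were used with continuous 48-h exposure and SRB absorbance readout. Percent growth was computed from time-zero, control and treated absorbances. GI50 is the concentration giving 50% lower net protein increase than controls. Values not reached are reported as beyond the tested range.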

PC-3 = assay: Growth inhibition of human PC3 cells after 48 hrs by SRB assay; assay type: functional; settings: PC-3, 48 h; method in brief: as §3
[4] = Growth inhibition of human 786-O cells after 48 hrs by SRB assay; assay type: functional; settings: 786-0, 48 h; method in brief: as §3
M14 = assay: Growth inhibition of human M14 cells after 48 hrs by SRB assay; assay type: functional; settings: M14, 48 h; method in brief: as §3
LOX IMVI = assay: Growth inhibition of human LOXIMVI cells after 48 hrs by SRB assay; assay type: functional; method in brief: as §3
U-251 = assay: Growth inhibition of human U251 cells after 48 hrs by SRB assay; assay type: functional; settings: U-251, 48 h
Method in brief: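 NCI ~60-cell-line five-dose screen. Cells were preincubated 24-48 h, then given compound at 10-fold dilutions from 10^-4 to 10^-8 M with 48 h continuous exposure. SRB protein stain was read by absorbance at time zero, in untreated control and with drug. GI50 was derived from [(Ti-Tz)/(C-Tz)]x100=50, TGI from Ti=Tz, and LC50 from [(Ti-Tz)/Tz]x100=-50.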

HCT-116 = assay: Growth inhibition of human HCT116 cells after 48 hrs by SRB assay; assay type: functional; settings: HCT-116, 48 h; method in brief: as §3
NCI-H460 [5] = assay: Growth inhibition of human NCI-H460 cells after 48 hrs by SRB assay; assay type: functional; settings: NCI-H460, 48 h; method in brief: as §3
NCI-H23 = assay: Growth inhibition of human NCI-H23 cells after 48 hrs by SRB assay; assay type: functional; settings: NCI-H23, 48 h; method in brief: as §3
HOP-62 = assay: Growth inhibition of human HOP62 cells after 48 hrs by SRB assay; assay type: functional; settings: HOP-62, 48 h; method in brief: as §3
[6] = Growth inhibition of human […] cells after 48 hrs by SRB assay; assay type: functional; method in brief: as §3
MOLT-4 = assay: Growth inhibition of human MOLT4 cells after 48 hrs by SRB assay; assay type: functional; settings: MOLT-4, 48 h; method in brief: as §3
[7] = test system: Trypanosoma brucei brucei; assay: Antitrypanosomal activity against bloodstream form of Trypanosoma brucei brucei strain 90-13 assessed as inhibition of parasite growth at 1 ug/ml after 72 hrs by resazurin reduction test; assay type: functional; settings: strain 90-13, 72 h; method in brief: as §2
KM12 = assay: Growth inhibition of human KM12 cells after 48 hrs by SRB assay; assay type: functional; settings: KM12, 48 h; method in brief: as §3
CCRF-CEM = assay: Growth inhibition of human CCRF-CEM cells after 48 hrs by SRB assay; assay type: functional; method in brief: as §3
[8] = Growth inhibition of human HOP92 cells after 48 hrs by SRB assay; assay type: functional; settings: HOP-92, 48 h; method in brief: as §3
BT-549 = assay: Growth inhibition of human BT549 cells after 48 hrs by SRB assay; assay type: functional; settings: BT-549, 48 h; method in brief: as §3
NCI/ADR-RES = assay: Growth inhibition of human NCI/ADR-RES cells after 48 hrs by SRB assay; assay type: functional; method in brief: as §3

`COc1ccc2cc(C(=O)Nc3cccc(C(F)(F)F)c3)sc(=O)c2c1OC` gave a growth at 100 µM (SF-268) of 49%, a growth at 100 µM (MCF7) of 45% and a growth at 100 µM (NCI-H460 [1]) of 4%. The LD50 [2] was 750 mg/kg, the inhibition at 10 µg/mL [3] was 5.46% and the GI50 (MDA-MB-231) was 2.09 µM. For the same molecule, the TGI (MDA-MB-231; read-out: pTGI (converted)) was 5.37 µM, the GI50 (PC-3) was 4.68 µM and the TGI (PC-3; read-out: pTGI (converted)) was 19.5 µM. The GI50 [4] was 3.39 µM, the TGI ([4]; read-out: pTGI (converted)) was 12.3 µM and the GI50 (M14) was 7.76 µM. For the same molecule, the TGI (M14; read-out: pTGI (converted)) was 20 µM, the GI50 (LOX IMVI) was 6.92 µM and the TGI (LOX IMVI; read-out: pTGI (converted)) was 21.9 µM. The GI50 (U-251) was 3.16 µM, the TGI (U-251; read-out: pTGI (converted)) was 11 µM and the GI50 (HCT-116) was 3.39 µM. The TGI (HCT-116; read-out: pTGI (converted)) was 14.5 µM, the GI50 (NCI-H460 [5]) was 5.37 µM and the TGI (NCI-H460 [5]; read-out: pTGI) was > 100 µM. The GI50 (NCI-H23) was 6.46 µM, the TGI (NCI-H23; read-out: pTGI (converted)) was 18.6 µM and the GI50 (HOP-62) was 5.37 µM. It also gave a TGI (HOP-62; read-out: pTGI (converted)) of 16.2 µM, a GI50 [6] of 2.04 µM and a TGI ([6]; read-out: pTGI (converted)) of 5.75 µM. For the same molecule, the GI50 (MOLT-4) was 5.62 µM, the TGI (MOLT-4; read-out: pTGI (converted)) was 25.7 µM and the inhibition at 1 µg/mL [7] was -9.98%. The GI50 (KM12) was 9.55 µM, the TGI (KM12; read-out: pTGI) was > 100 µM and the GI50 (CCRF-CEM) was 12 µM. The TGI (CCRF-CEM; read-out: pTGI (converted)) was 91.2 µM, the GI50 [8] was 3.02 µM and the TGI ([8]; read-out: pTGI (converted)) was 10 µM. It also gave a GI50 (BT-549) of 2.45 µM, a TGI (BT-549; read-out: pTGI (converted)) of 7.08 µM and a GI50 (NCI/ADR-RES) of 8.43 µM. The TGI (NCI/ADR-RES; read-out: pTGI (converted)) was 21.9 µM.

In the case of `O=C(Nc1cccc2ccccc12)c1cc2ccccc2c(=O)s1`, the LD50 [2] is reported as 410 mg/kg, the inhibition at 10 µg/mL [3] is reported as > 50% and the inhibition at 1 µg/mL [7] is reported as 60.8%.

Reference: ChEMBL document CHEMBL3124905, “Isothiocoumarin-3-carboxylic acid derivatives: synthesis, anticancer and antitrypanosomal activity evaluation” (Eur J Med Chem, 2014)
